We go through 43 compounds from ChEMBL document CHEMBL1156942, “Inhibitors of hepatitis C virus polymerase: synthesis and characterization of novel 2-oxy-6-fluoro-N-((S)-1-hydroxy-3-phenylpropan-2-yl)-benzamides” (Bioorg Med Chem Lett, 2010).

Active and inactive are the calls of the source. The calls are words filed in the database; no cut-off is given here. Bounds are passed on as bounds.

In test [1] the test system is Hepatitis C virus. The experiment in a line: Inhibition of HCV Con1 NS5B polymerase. In kind it is functional, Hepatitis C virus (isolate Con1). The settings on record: 1b. The method, boiled down:
(§1)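 The buffer is 20 mM HEPES pH 7.3, 7.5 mM DTT, 10 mM MgCl2, 60 mM NaCl, RNasin, BSA, GTP/ATP/UTP, and CTP supplemented to 20 nM. It uses 100 nM heteropolymer RNA template and 0.25 mM trinucleotide initiator. Incubation is 2 h at room temperature, then stopped with EDTA, and filter-bound label is counted. IC50 comes from 10 twofold dilutions in duplicate, averaged over two separate weighings.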

Test [2] has as its system Hepatitis C virus. The experiment in a line: Inhibition of HCV 1a NS5B polymerase. Format: functional, Hepatitis C virus subtype 1a. Put shortly:
as §1

The test system of test [3] is Hepatitis C virus. The experiment in a line: Inhibition of HCV Con1 NS5B polymerase M414T mutant. Format: functional, Hepacivirus hominis. The conditions noted are these: isolate Con1. The method, boiled down:
(§2)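 Mutant Con1 NS5B (Δ21) at 30 nM was run in a de novo initiation assay with 100 nM heteropolymer RNA template and 0.25 mM trinucleotide initiator. Incubation: RT, 2 h, stopped with EDTA. Read-out: filter-bound label. IC50 from 10 twofold dilutions in duplicate; means of duplicates on two weighings.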

Test [4] has as its system Hepatitis C virus. Briefly: Inhibition of HCV Con1 NS5B polymerase G554D mutant. Format: functional, Hepacivirus hominis. The settings on record: isolate Con1. Put shortly: as §2
Test [5] relates to Hepatitis C virus. The experiment in a line: Inhibition of HCV Con1 NS5B polymerase C316N mutant. Format: functional, Hepacivirus hominis. The conditions noted are these: isolate Con1. The method, boiled down: as §2
For test [6], the system named is Hepatitis C virus. The experiment in a line: Inhibition of HCV Con1 NS5B polymerase C316Y mutant. The conditions noted are these: isolate Con1. Format: functional, Hepacivirus hominis. Put shortly: as §2
The subject of test [7] is Hepatitis C virus. Briefly: Selectivity ratio of IC50 for HCV Con1 NS5B polymerase M414T mutant to IC50 for HCV 1b Con1 NS5B polymerase. In kind it is functional, Hepacivirus hominis, isolate Con1.
Test [8] has as its system Hepatitis C virus. The experiment in a line: Selectivity ratio of IC50 for HCV Con1 NS5B polymerase C316Y mutant to IC50 for HCV 1b Con1 NS5B polymerase. Format: functional, Hepacivirus hominis, isolate Con1.
Test [9] has as its system Hepatitis C virus. The experiment in a line: Selectivity ratio of IC50 for HCV Con1 NS5B polymerase G554D mutant to IC50 for HCV 1b Con1 NS5B polymerase. Format: functional, Hepacivirus hominis, isolate Con1.
Test [10] relates to Hepatitis C virus genotype 4. Briefly: Inhibition of HCV genotype 4 NS5B polymerase up to 200 uM.
In test [11] the test system is Hepatitis C virus genotype 3. The experiment in a line: Inhibition of HCV genotype 3 NS5B polymerase up to 200 uM.
In test [12] the test system is Hepatitis C virus genotype 2. Briefly: Inhibition of HCV genotype 2 NS5B polymerase up to 200 uM.

What is called IC50 is the concentration that inhibits the measured activity by half. As for `COC[C@H]1CCCN1C(=O)c1c(F)cccc1OCC(=O)N[C@H](CO)Cc1ccccc1`, the IC50 with Hepatitis C virus [1] was 20 µM. Still for that read-out and setting: the same measure for `COCCNC(=O)c1c(F)cccc1OCC(=O)N[C@H](CO)Cc1ccccc1`: greater than 20 µM; for `CCCN(CC1CC1)C(=O)c1c(F)cccc1OCC(=O)N[C@H](CO)Cc1ccccc1`: 2.6 µM.

Turning to `CC(C)(C)CC[C@@]1(C)CC(C2=NS(=O)(=O)c3cc(NS(C)(=O)=O)ccc3N2)=C(O)c2ccccc21`, the IC50 in the test with Hepatitis C virus [2] turned out to be 0.003 µM; in the test with Hepatitis C virus [3], 0.004 µM; with Hepatitis C virus [4], 0.3 µM; in the test with Hepatitis C virus [5], 0.004 µM; with Hepatitis C virus [6], 0.008 µM. `O=C(COc1cccc(F)c1C(=O)NCCc1ccccc1)N[C@H](CO)Cc1ccccc1` gave an IC50 in the test on Hepatitis C virus [1] greater than 20 µM. Same read-out and setting: the same measure for `CCCN(CCOC)C(=O)c1c(F)cccc1OCC(=O)N[C@H](CO)Cc1ccccc1`: 17 µM; for `COC[C@H](Cc1ccccc1)NC(=O)COc1cccc(F)c1C(=O)NCCC1=CCCCC1`: greater than 20 µM; for `CCCCNC(=O)c1c(F)cccc1OCC(=O)N[C@H](CO)Cc1ccccc1`: greater than 20 µM. Regarding `COC(=O)[C@@H](Cc1ccccc1)N(C)C(=O)c1c(F)cccc1OCC(=O)N[C@H](CO)Cc1ccccc1`, in the test on Hepatitis C virus [1], the IC50 is 4.3 µM. On the same count and under the same terms, the same measure for `O=C(COc1cccc(F)c1C(=O)N1CCCCC1)N[C@H](CO)Cc1ccccc1`: greater than 20 µM; for `O=C(COc1cccc(F)c1C(=O)NCCC1=CCCCC1)N[C@@H](CO)Cc1ccccc1`: greater than 20 µM; for `CCN(CC)C(=O)c1c(F)cccc1OCC(=O)N[C@H](CO)Cc1ccccc1`: 6 µM. On the same count and under the same terms, the same measure for `C=CCN(CC=C)C(=O)c1c(F)cccc1OCC(=O)N[C@H](CO)Cc1ccccc1`: 2.2 µM; for `CCOCCN(CCOCC)C(=O)c1c(F)cccc1OCC(=O)N[C@H](CO)Cc1ccccc1`: greater than 20 µM.

As to `CCCN(CC)C(=O)c1c(F)cccc1OCC(=O)N[C@H](CO)Cc1ccccc1`, half-maximal inhibition in the test with Hepatitis C virus [1] (IC50) was put at 2.3 µM. This counts as single-digit micromolar. Take `CCCCN(C)C(=O)c1c(F)cccc1OCC(=O)N[C@H](CO)Cc1ccccc1`: the “Ratio IC50” value with Hepatitis C virus [7] came to 10; with Hepatitis C virus [8] it was 100; in the test with Hepatitis C virus [9] it was 150. The IC50 in the test on Hepatitis C virus [2] amounted to 43 µM; in the test with Hepatitis C virus [3], 10 µM; in the test on Hepatitis C virus [4] it was 120 µM; with Hepatitis C virus [5] it was 0.9 µM; in the test on Hepatitis C virus [6] it was 90 µM. The inhibition result in test [10], in test [11] and in test [12] was “inactive” in each case. `CN(CCc1ccccc1)C(=O)c1c(F)cccc1OCC(=O)N[C@H](CO)Cc1ccccc1` yielded an IC50 in the test on Hepatitis C virus [1] of 20 µM. Take `O=C(COc1cccc(F)c1C(=O)N1CCCC1)N[C@H](CO)Cc1ccccc1`: the IC50 with Hepatitis C virus [1] was greater than 20 µM. The same measure, in the same setting: the result for `CCN(C(=O)c1c(F)cccc1OCC(=O)N[C@H](CO)Cc1ccccc1)C(C)C` reads 7 µM; that for `O=C(COc1cccc(F)c1C(=O)N[C@H](CO)Cc1ccccc1)NCCC1=CCCCC1`, greater than 20 µM; that for `CCCCN(CC)C(=O)c1c(F)cccc1OCC(=O)N[C@H](CO)Cc1ccccc1`, 0.47 µM. For `C[C@H](c1ccccc1)N(C)C(=O)c1c(F)cccc1OCC(=O)N[C@H](CO)Cc1ccccc1`, the IC50 in the test on Hepatitis C virus [1] was 0.43 µM.

With `O=C(COc1cccc(F)c1C(=O)NCCC1=CCCCC1)N[C@H](CO)Cc1ccccc1`, 4.3 µM corresponded to half-maximal inhibition in the test with Hepatitis C virus [1] (IC50). Still for that read-out and setting: the result for `O=C(COc1cccc(F)c1C(=O)NCCC1CCCCC1)N[C@H](CO)Cc1ccccc1` reads greater than 20 µM; that for `CCOc1cc(CCNC(=O)c2c(F)cccc2OCC(=O)N[C@H](CO)Cc2ccccc2)ccc1OC`, greater than 20 µM. Same read-out and setting: the same measure for `COC(=O)[C@H](c1ccccc1)N(C)C(=O)c1c(F)cccc1OCC(=O)N[C@H](CO)Cc1ccccc1`: 4.6 µM. In turn, `CCN(CCOC)C(=O)c1c(F)cccc1OCC(=O)N[C@H](CO)Cc1ccccc1` displayed an IC50 in the test on Hepatitis C virus [1] of 8 µM. The same measure, in the same setting: the same measure for `O=C(COc1cccc(F)c1C(=O)NCCCCO)N[C@H](CO)Cc1ccccc1`: greater than 20 µM; for `O=C(COc1cccc(F)c1C(=O)N1CCCC1C1CCCCC1)N[C@H](CO)Cc1ccccc1` (stereo partly specified): 4 µM. Regarding `CC(C)(C)CCNC(=O)c1c(F)cccc1OCC(=O)N[C@H](CO)Cc1ccccc1`, in the test with Hepatitis C virus [1], the IC50 is greater than 20 µM. In the case of `CC(C)CCNC(=O)c1c(F)cccc1OCC(=O)N[C@H](CO)Cc1ccccc1`, in the test with Hepatitis C virus [1], the IC50 is greater than 20 µM. Turning to `CNC(=O)c1c(-c2ccc(F)cc2)oc2cc(N(CCO)S(C)(=O)=O)c(C3CC3)cc12` [NESBUVIR], the IC50 in the test on Hepatitis C virus [2] worked out at 0.04 µM; in the test with Hepatitis C virus [3] it was 0.06 µM; with Hepatitis C virus [4], 0.05 µM; with Hepatitis C virus [5], 0.12 µM; with Hepatitis C virus [6] it was 2 µM. As to `O=C(COc1cccc(F)c1C(=O)N1CCCC1c1cccc(Cl)c1)N[C@H](CO)Cc1ccccc1` (stereo partly specified), the IC50 in the test on Hepatitis C virus [1] was determined as 1.9 µM. Still for that read-out and setting: the same measure for `CC1CCN(C(=O)c2c(F)cccc2OCC(=O)N[C@H](CO)Cc2ccccc2)CC1`: 2.3 µM; for `COCCN(C(=O)c1c(F)cccc1OCC(=O)N[C@H](CO)Cc1ccccc1)C(C)C`: 6 µM; for `COC[C@@H]1CCCN1C(=O)c1c(F)cccc1OCC(=O)N[C@H](CO)Cc1ccccc1`: 7.7 µM. In the test on Hepatitis C virus [1], `CCCN(CCC)C(=O)c1c(F)cccc1OCC(=O)N[C@H](CO)Cc1ccccc1` had an IC50 of 2.7 µM. `O=C(COc1cccc(F)c1C(=O)N1CCC(c2ccccc2)C1)N[C@H](CO)Cc1ccccc1` (stereo partly specified) came in with an IC50 with Hepatitis C virus [1] of 10 µM. Still for that read-out and setting: the same measure for `CC(C)CCN(C)C(=O)c1c(F)cccc1OCC(=O)N[C@H](CO)Cc1ccccc1`: 0.47 µM; for `O=C(COc1cccc(F)c1C(=O)N1CCCC1Cc1ccccn1)N[C@H](CO)Cc1ccccc1` (stereo partly specified): greater than 20 µM; for `CCCN(C)C(=O)c1c(F)cccc1OCC(=O)N[C@H](CO)Cc1ccccc1`: 6 µM. Same read-out and setting: the same measure for `O=C(COc1cccc(F)c1C(=O)N1CCCCCC1)N[C@H](CO)Cc1ccccc1`: 2.6 µM. Still for that read-out and setting: the same measure for `C[S+]([O-])CCNC(=O)c1c(F)cccc1OCC(=O)N[C@H](CO)Cc1ccccc1` (stereo partly specified): greater than 20 µM.
